Measurements reported in ChEMBL document CHEMBL4680199, “Synthesis and in vitro evaluation of new 5-substituted 6-nitroimidazooxazoles as antikinetoplastid agents” (Eur J Med Chem, 2020).

Assays:
Leishmania donovani = experiment: Antileishmanial activity against Leishmania donovani MHOM/IN/00/DEVI promastigotes measured after 72 hrs by MTT assay; format: functional, organism-based
In short: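 Log-phase promastigotes were grown in Schneider's medium with 20% FCS, 2 mM L-glutamine and penicillin/streptomycin, and seeded at 10⁶ parasites/mL. Compounds in DMSO (final <0.5% v/v) were tested in duplicate for 72 h at 27 °C. MTT was added for 4 h, the reaction was stopped with 50% isopropanol/10% SDS, and A570 was read. IC50 relative to control was fitted by non-linear regression; mean of ≥3 independent experiments.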

Trypanosoma cruzi = experiment: Antitrypanosomal activity against Trypanosoma cruzi CL amastigotes overexpressing tdTomato red fluorescent protein infected in gamma-irradiated African green monkey Vero cells assessed as reduction in parasite growth measured 3 days post-infection by fluorescence assay; format: functional, organism-based; settings: light or radiation study, 72 h
[1] = Cytotoxicity against CHO cells assessed as reduction in cell viability after 24 hrs by MTT assay; format: cell-based, Cricetulus griseus; settings: chinese hamster
In short: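 Cells in complete RPMI (10% FCS, L-glutamine, penicillin/streptomycin) were allowed to adhere for 24 h at 37 °C in 5% CO₂. Compounds in DMSO (final <0.5% v/v) were then added in duplicate for 24 h. MTT (0.5 mg/mL in FCS-free medium) was applied for 2 h, formazan was dissolved in DMSO, and A570 was read with 630 nm reference. Viability is % of untreated cells; CC50 by non-linear regression; mean of three experiments.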

[2] = Selectivity index, ratio of CC50 for CHO cells to IC50 for antitrypanosomal activity against Trypanosoma cruzi CL amastigotes overexpressing tdTomato red fluorescent protein infected in gamma-irradiated African green monkey Vero cells; format: toxicity; settings: Chinese hamster, read-out: Ratio CC50/IC50
In short: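 SI = CHO CC50 / T. cruzi IC50. CHO cells: complete RPMI + 10% FCS, 24 h attachment, then 24 h compound exposure at 37 °C, 5% CO₂, DMSO <0.5% final, in duplicate. MTT 0.5 mg/mL for 2 h, read at A570/630, three experiments. Parasites were tdTomato-labelled trypomastigotes. Both values from non-linear regression of dose-response curves.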

[3] = Selectivity index, ratio of CC50 for CHO cells to IC50 for antileishmanial activity against Leishmania donovani MHOM/IN/00/DEVI promastigotes; format: toxicity; settings: hamster, read-out: Ratio CC50/IC50
In short: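 SI = CHO CC50 / promastigote IC50. Promastigotes: log-phase, Schneider's + 20% FCS, 10⁶/mL, DMSO <0.5% final, 72 h at 27 °C, MTT 4 h, A570, ≥3 experiments. CHO: complete RPMI + 10% FCS, 24 h attachment, 24 h exposure at 37 °C, MTT 0.5 mg/mL 2 h, A570/630, three experiments. Both values from non-linear regression of dose-response curves.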

Compound	IC50 (Leishmania donovani)	IC50 (Trypanosoma cruzi)	CC50 at 24 h [1]	selectivity ratio [2]	selectivity ratio [3]
Cc1ccc(-c2c([N+](=O)[O-])nc3n2CC(C)O3)cc1 (centres undefined)	> 10 µM	> 10 µM	> 250 µM	–	–
CC1Cn2c(nc([N+](=O)[O-])c2-c2cccc(C#N)c2)O1 (centres undefined)	> 10 µM	> 10 µM	> 500 µM	–	–
COc1cc(-c2c([N+](=O)[O-])nc3n2CC(C)O3)cc(OC)c1OC (centres undefined)	> 10 µM	> 10 µM	> 125 µM	–	–
CC1Cn2c(nc([N+](=O)[O-])c2-c2ccc(Cl)cc2)O1 (centres undefined)	> 10 µM	> 10 µM	> 250 µM	–	–
COc1cccc2c1C(=O)c1c(O)c3c(c(O)c1C2=O)C[C@@](O)(C(=O)CO)C[C@@H]3O[C@H]1C[C@H](N)[C@H](O)[C@H](C)O1 [DOXORUBICIN]	–	–	4.65 µM	–	–
CC1Cn2c(nc([N+](=O)[O-])c2C#Cc2ccc(CO)cc2)O1 (centres undefined)	4.11 µM	1.61 µM	8.77 µM	5.4	2.1
CC1Cn2c(nc([N+](=O)[O-])c2Br)O1 (centres undefined)	6.71 µM	> 10 µM	9.19 µM	–	1.4
CCCOc1ccc(-c2c([N+](=O)[O-])nc3n2CC(C)O3)cc1 (centres undefined)	> 10 µM	> 10 µM	> 125 µM	–	–
Cc1ccc(C#Cc2c([N+](=O)[O-])nc3n2CC(C)O3)cc1 (centres undefined)	1.66 µM	2.18 µM	5.47 µM	2.5	3.3
C[C@@H]1[C@H](O)[C@@H](C)/C=C/C=C/C=C/C=C/C=C/C=C/C=C/[C@H](O[C@@H]2O[C@H](C)[C@@H](O)[C@H](N)[C@@H]2O)C[C@@H]2O[C@](O)(C[C@@H](O)C[C@@H](O)[C@H](O)CC[C@@H](O)C[C@@H](O)CC(=O)O[C@H]1C)C[C@H](O)[C@H]2C(=O)O [AMPHOTERICIN B]	0.18 µM	–	–	–	–
O=C(Cn1ccnc1[N+](=O)[O-])NCc1ccccc1 [BENZNIDAZOLE]	–	2.31 µM	–	–	–
CC1Cn2cc([N+](=O)[O-])nc2O1 (centres undefined)	0.1 µM	> 10 µM	> 500 µM	–	> 5000
CC1Cn2c(nc([N+](=O)[O-])c2-c2cccc(C(F)(F)F)c2)O1 (centres undefined)	> 10 µM	> 10 µM	> 250 µM	–	–
CC1Cn2c(nc([N+](=O)[O-])c2C#Cc2cccc(N)c2)O1 (centres undefined)	3.49 µM	3.63 µM	18.1 µM	5	5.2
CC1Cn2c(nc([N+](=O)[O-])c2C#Cc2ccccc2)O1 (centres undefined)	2.08 µM	1.46 µM	3.54 µM	2.4	1.7
Cc1ccc(-c2c([N+](=O)[O-])nc3n2CC(C)O3)s1 (centres undefined)	> 10 µM	> 10 µM	> 125 µM	–	–
COc1cccc(C#Cc2c([N+](=O)[O-])nc3n2CC(C)O3)c1 (centres undefined)	1.58 µM	0.92 µM	12.9 µM	14	8.1
CC1Cn2c(nc([N+](=O)[O-])c2-c2ccc(C=O)cc2)O1 (centres undefined)	> 10 µM	> 10 µM	255 µM	–	–
CC1Cn2c(nc([N+](=O)[O-])c2C#CC2CC2)O1 (centres undefined)	4.59 µM	4.1 µM	6.45 µM	1.6	1.4
CC1Cn2c(nc([N+](=O)[O-])c2-c2ccc(OC(F)(F)F)cc2)O1 (centres undefined)	> 10 µM	> 10 µM	> 125 µM	–	–
CC1Cn2c(nc([N+](=O)[O-])c2-c2ccccc2)O1 (centres undefined)	> 10 µM	> 10 µM	> 500 µM	–	–
CC1Cn2c(nc([N+](=O)[O-])c2-c2ccc(CO)cc2)O1 (centres undefined)	> 10 µM	> 10 µM	> 500 µM	–	–
CC1Cn2c(nc([N+](=O)[O-])c2C#Cc2ccc(C(C)(C)C)cc2)O1 (centres undefined)	0.61 µM	2.86 µM	6.62 µM	2.3	10.8
